Experimental data reported in ChEMBL document CHEMBL3872208, “Synthesis and pharmacological characterization of novel N-(trans-4-(2-(4-(benzo[d]isothiazol-3-yl)piperazin-1-yl)ethyl)cyclohexyl)amides as potential multireceptor atypical antipsychotics” (Eur J Med Chem, 2016).
pKi: −log10 of the molar value. Active and inactive are the calls of the source. No cut-off for these calls is given here.

Legend:
Rattus norvegicus [1] = assay: Toxicity in Sprague-Dawley rat assessed as cataleptogenic effect by measuring time spent in cataleptic position at 1 to 10 mg/kg, po measured after 0.5 to 2 hrs; type: organism-based; conditions: in vivo
In short: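 Male SD rats (180–250 g, n = 7) dosed orally at 1.0, 3.0 or 10.0 mg/kg. Forepaws placed on a bar 0.9 cm in diameter, 11 cm high, at 30, 60 and 120 min after dosing. Time held is expressed as a percentage of the 60 s maximum (mean ± SEM).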

Rattus norvegicus [2] = assay: Antipsychotic activity in Sprague-Dawley rat assessed as inhibition of conditioned avoidance behavior at 1.0 to 2.0 mg/kg, ip administered as single dose measured after 1 hr; type: functional, organism-based
In short: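 Male SD rats (150–180 g, 6 per group) trained in automated shuttle-boxes; only rats exceeding 80% avoidance were used. Single i.p. dose of 1.0 or 2.0 mg/kg given 1 h before a 20-trial session. Read-out is percentage of avoidance (mean ± SEM, n = 6), compared with the vehicle group.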

Rattus norvegicus [3] = assay: Cognitive enhancement effect in Sprague-Dawley rat assessed as reversal of PCP-impaired performance by measuring increase in time spent exploring novel object in comparison to familiar object at 0.1 mg/kg, po administered 60 mins prior to test by novel object recognition assay
[4] = molecular target: T1, Muscarinic acetylcholine receptor M1 (Homo sapiens, UniProt P11229); assay: Displacement of [3H]pirenzepine from recombinant human M1 receptor expressed in CHO cell membranes at 1 uM after 60 mins by scintillation counting method relative to control; conditions: CHO cell membranes expressing recombinant human M1 receptor, probe [3H]pirenzepine
T1 sequence (P11229 whole entry): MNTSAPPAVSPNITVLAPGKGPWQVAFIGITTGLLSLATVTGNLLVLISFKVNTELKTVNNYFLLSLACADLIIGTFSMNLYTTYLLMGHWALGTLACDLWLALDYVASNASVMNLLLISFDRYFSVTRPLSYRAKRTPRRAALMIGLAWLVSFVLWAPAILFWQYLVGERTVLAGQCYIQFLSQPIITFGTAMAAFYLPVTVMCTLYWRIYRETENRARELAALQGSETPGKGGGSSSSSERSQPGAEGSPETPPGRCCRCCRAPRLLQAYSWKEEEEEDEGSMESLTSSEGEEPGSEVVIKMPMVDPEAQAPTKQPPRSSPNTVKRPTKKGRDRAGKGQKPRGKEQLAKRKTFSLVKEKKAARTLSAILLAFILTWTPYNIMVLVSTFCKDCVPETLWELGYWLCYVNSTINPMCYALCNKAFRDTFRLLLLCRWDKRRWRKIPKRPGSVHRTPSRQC
In short: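 Nonspecific binding defined with […]. Filtered on PEI-soaked GF/B and scintillation counted. Expressed as percent inhibition of control specific binding at a single test concentration.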

Rattus norvegicus [5] = assay: Reversal of PCP-induced hyperlocomotion activity in ip dosed Sprague-Dawley rat pretreated for 10 mins followed by PCP challenge measured after […]; type: functional, organism-based
[6] = Stability of compound; type: physicochemical
CHO = assay: Selectivity ratio of Ki for displacement of [3H]spiperone from recombinant human D2L receptor expressed in CHO cell membranes to Ki for displacement of [3H]methyl-spiperone from recombinant human D3 receptor expressed in CHO cell membranes
In short: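 D2L binding: CHO membranes (16 µg protein) with 0.3 nM [3H]methyl-spiperone in 50 mM Tris-HCl pH 7.4, 120 mM NaCl, 10 mM MgCl2, 1 mM EDTA, with butaclamol for nonspecific binding. D3 binding: membranes (8 µg) with 0.3 nM [3H]methyl-spiperone in the same Tris buffer with 5 mM KCl, 5 mM MgCl2, 5 mM EDTA, with (+)butaclamol for nonspecific binding. Both run 60 min at 22 °C, then GF/B filtration. Ki by Cheng–Prusoff; ratio is D2 Ki/D3 Ki.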

D(2) dopamine receptor = D(2) dopamine receptor (Homo sapiens, UniProt P14416); assay: Displacement of [3H]spiperone from recombinant human D2L receptor expressed in CHO cell membranes after 60 mins by scintillation counting method
[7] = molecular target: T2, 5-hydroxytryptamine receptor 1A (Homo sapiens, UniProt P08908); assay: Displacement of [3H]8-OH-DPAT from recombinant human 5-HT1A receptor expressed in HEK293 cell membranes after 60 mins by scintillation counting method
T2 sequence (P08908 whole entry): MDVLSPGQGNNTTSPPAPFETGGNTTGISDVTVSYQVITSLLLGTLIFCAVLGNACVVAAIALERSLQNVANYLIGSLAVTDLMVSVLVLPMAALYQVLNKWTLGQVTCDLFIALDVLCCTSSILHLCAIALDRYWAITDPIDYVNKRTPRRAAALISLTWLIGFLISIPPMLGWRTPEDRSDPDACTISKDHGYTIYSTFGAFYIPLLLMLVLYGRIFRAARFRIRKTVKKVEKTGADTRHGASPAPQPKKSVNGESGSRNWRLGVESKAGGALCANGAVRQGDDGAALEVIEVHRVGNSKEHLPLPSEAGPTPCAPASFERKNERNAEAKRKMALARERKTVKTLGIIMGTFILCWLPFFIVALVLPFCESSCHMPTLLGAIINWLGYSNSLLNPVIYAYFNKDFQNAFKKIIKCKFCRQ

D(3) dopamine receptor = D(3) dopamine receptor (Homo sapiens, UniProt P35462); assay: Displacement of [3H]methyl-spiperone from recombinant human D3 receptor expressed in CHO cell membranes after 60 mins by scintillation counting method
[8] = molecular target: 5-hydroxytryptamine receptor 2A (Homo sapiens, UniProt P28223); assay: Displacement of [3H]ketanserin from recombinant human 5-HT2A receptor expressed in HEK293 cell membranes after 60 mins by scintillation counting method
Sequence of 5-hydroxytryptamine receptor 2A (P28223 whole entry): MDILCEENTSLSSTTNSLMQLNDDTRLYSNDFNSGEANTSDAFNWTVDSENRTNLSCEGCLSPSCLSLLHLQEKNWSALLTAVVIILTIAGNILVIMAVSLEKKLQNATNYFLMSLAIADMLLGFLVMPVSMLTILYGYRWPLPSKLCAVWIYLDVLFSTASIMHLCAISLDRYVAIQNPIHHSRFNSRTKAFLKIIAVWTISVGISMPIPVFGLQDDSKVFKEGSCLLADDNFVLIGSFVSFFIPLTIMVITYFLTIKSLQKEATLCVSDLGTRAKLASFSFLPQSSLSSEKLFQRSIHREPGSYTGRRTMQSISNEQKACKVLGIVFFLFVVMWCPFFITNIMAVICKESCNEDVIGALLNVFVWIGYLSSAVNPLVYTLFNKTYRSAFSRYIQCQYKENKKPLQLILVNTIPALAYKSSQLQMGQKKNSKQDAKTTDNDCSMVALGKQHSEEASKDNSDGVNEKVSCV

Sequence of D(3) dopamine receptor (P35462 whole entry): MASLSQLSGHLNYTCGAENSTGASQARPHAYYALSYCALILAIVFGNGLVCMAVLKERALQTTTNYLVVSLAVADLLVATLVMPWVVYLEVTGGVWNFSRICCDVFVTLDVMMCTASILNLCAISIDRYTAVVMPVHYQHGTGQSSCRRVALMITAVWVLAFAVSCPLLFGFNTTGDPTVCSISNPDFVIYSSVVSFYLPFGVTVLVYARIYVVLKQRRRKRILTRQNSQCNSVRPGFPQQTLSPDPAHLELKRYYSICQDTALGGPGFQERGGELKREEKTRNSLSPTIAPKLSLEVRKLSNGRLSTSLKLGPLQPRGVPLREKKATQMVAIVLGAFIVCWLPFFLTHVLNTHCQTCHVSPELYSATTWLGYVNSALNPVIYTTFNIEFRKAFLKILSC
Sequence of D(2) dopamine receptor (P14416 whole entry): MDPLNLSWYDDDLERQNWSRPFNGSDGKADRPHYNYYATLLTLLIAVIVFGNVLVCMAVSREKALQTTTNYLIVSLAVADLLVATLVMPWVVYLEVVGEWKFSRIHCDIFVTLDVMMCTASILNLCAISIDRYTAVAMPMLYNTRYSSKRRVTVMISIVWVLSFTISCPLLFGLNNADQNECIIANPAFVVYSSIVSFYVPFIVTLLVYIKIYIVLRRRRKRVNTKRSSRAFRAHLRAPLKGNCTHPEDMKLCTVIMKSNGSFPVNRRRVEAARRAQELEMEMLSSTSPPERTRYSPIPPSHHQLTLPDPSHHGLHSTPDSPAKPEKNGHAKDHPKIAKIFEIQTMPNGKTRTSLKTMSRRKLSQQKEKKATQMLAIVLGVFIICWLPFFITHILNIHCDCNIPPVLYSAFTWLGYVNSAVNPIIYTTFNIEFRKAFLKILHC

| Compound | Activity (Rattus norvegicus [1]) | inhibition (Rattus norvegicus [2]) | Activity (Rattus norvegicus [3]) | inhibition at 1 h, 1 µM [4] [%] | Activity (Rattus norvegicus [5]) | Stability [6] | Ratio Ki (CHO) | pKi (D(2) dopamine receptor) | pKi [7] | pKi (D(3) dopamine receptor) | pKi [8] |
| --- | --- | --- | --- | --- | --- | --- | --- | --- | --- | --- | --- |
| CN(C)C(=O)N[C@H]1CC[C@H](CCN2CCN(c3cccc(Cl)c3Cl)CC2)CC1 [CARIPRAZINE] | Non-Toxic | Active | Active | < 20 | Dose-dependent effect | – | – | – | – | – | – |
| CCOC(=O)N[C@H]1CC[C@H](CCN2CCN(c3nsc4ccccc34)CC2)CC1 | – | – | – | – | – | Unstable | 12.2 | 9.15 | 9.70 | 10.24 | 9.28 |
